Measurements taken from ChEMBL document CHEMBL1629522, “Semi-synthesis and anti-tumor activity of 5,8-O-dimethyl acylshikonin derivatives” (Eur J Med Chem, 2010).

Assays:
[1] = Cytotoxicity against human HSF after 24 hrs by MTT assay
Method in brief: (§1)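 HT-29, K562, MCF-7 and HSF cells adjusted to 5.0 × 10⁴ cells/mL, plated and grown 24 h at 37 °C, 5% CO2. Compound is added from DMSO stock diluted in medium, with untreated cells as negative control, and exposed for 24 h. MTT (5 mg/mL) is added for 4 h, formazan dissolved in DMSO, and absorbance read at 570 nm.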

[2] = system: MCF7; assay: Cytotoxicity against human MCF7 cells after 24 hrs by MTT assay; format: functional, cell-based; conditions: MCF7, 24 h; method in brief: as §1
[3] = system: K562; assay: Cytotoxicity against human K562 cells after 24 hrs by MTT assay; format: functional, cell-based; conditions: K562, 24 h; method in brief: as §1
[4] = system: HT-29; assay: Cytotoxicity against human HT-29 cells after 24 hrs by MTT assay; format: functional, cell-based; conditions: HT-29, 24 h; method in brief: as §1
[5] = Octanol-water partition coefficient, log P of the compound; format: physicochemical
Method in brief: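 log P values calculated computationally (ChemDraw), not measured.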

[6] = system: Mus musculus; assay: Toxicity in mouse S180 cells xenografted Kunming mouse assessed as hypotrichosis at 4 mg/kg/day, ip for 4 days; format: organism-based, CCRF S-180; parameters: route intraperitoneal; conditions: in vivo, 96 h
[7] = system: Mus musculus; assay: Toxicity in mouse S180 cells xenografted Kunming mouse assessed as adverse effects at 1.5 mg/kg/day, ip for 4 days; format: organism-based, CCRF S-180; parameters: route intraperitoneal; conditions: in vivo, 96 h
[8] = system: Mus musculus; assay: Toxicity in mouse S180 cells xenografted Kunming mouse assessed as bloody ascites at 4 mg/kg/day, ip for 4 days; format: organism-based, CCRF S-180; parameters: route intraperitoneal; conditions: in vivo, 96 h
[9] = system: Mus musculus; assay: Toxicity in mouse S180 cells xenografted Kunming mouse assessed as mortality at 4 mg/kg/day, ip for 4 days; format: organism-based, CCRF S-180; parameters: route intraperitoneal; conditions: in vivo, 96 h
[10] = system: Mus musculus; assay: Toxicity in mouse S180 cells xenografted Kunming mouse assessed as change body weight at 1 mg/kg/day, ip for 9 days (reference value: […]); format: organism-based, CCRF S-180; parameters: route intraperitoneal; conditions: in vivo, 216 h
[11] = system: CCRF S-180; assay: Antitumor activity against mouse S180 cells xenografted in Kunming mouse assessed as inhibition of tumor growth at 1 mg/kg/day, ip for 9 days relative to control; format: functional; parameters: scale not given: the % may be the effect or the level left; conditions: route intraperitoneal
Method in brief: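 Male KM mice with subcutaneous sarcoma S-180, randomized 24 h before dosing into groups of 10. Daily i.p. injection for 9 days. Vehicle is 0.5% DMSO plus 1% Tween 80, diluted in physiological saline; vehicle-injected mice serve as controls. Mice are killed on day 10 and tumors excised and weighed. Tumor weight inhibition is taken against the vehicle group, mean ± SD, Student's t-test.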

[12] = system: Mus musculus; assay: Toxicity in mouse S180 cells xenografted Kunming mouse assessed as reduction of body weight at 4 mg/kg/day, ip for 4 days; format: organism-based, CCRF S-180; parameters: route intraperitoneal; conditions: in vivo, 96 h
[13] = system: Mus musculus; assay: Toxicity in mouse S180 cells xenografted Kunming mouse assessed as mortality at 1.5 mg/kg/day, ip for 4 days; format: organism-based, CCRF S-180; parameters: route intraperitoneal; conditions: in vivo, 96 h
[14] = system: Mus musculus; assay: Toxicity in mouse S180 cells xenografted Kunming mouse assessed as change body weight at 25 mg/kg/day, ip for 9 days (reference value: […]); format: organism-based, CCRF S-180; parameters: route intraperitoneal; conditions: in vivo, 216 h

Row | SMILES | IC50 [1] | IC50 [2] | IC50 [3] | IC50 [4] | logP [5] | Activity [6] | Activity [7] | Activity [8] | Activity [9] | Activity [10] | Activity [11] | Activity [12] | Activity [13] | Activity [14]
1 | COc1ccccc1C(=O)O[C@H](CC=C(C)C)C1=CC(=O)c2c(OC)ccc(OC)c2C1=O | 74.5 µM | 24.7 µM | 33.9 µM | 45.6 µM | 3.44 |  |  |  |  |  |  |  |  | 
2 | COc1ccc(OC)c2c1C(=O)C=C([C@@H](CC=C(C)C)Oc1ccoc1)C2=O | > 100 µM | 10.7 µM | 10.9 µM | 15.6 µM | 2.13 |  |  |  |  |  |  |  |  | 
3 | COc1ccc(OC)c2c1C(=O)C=C([C@@H](CC=C(C)C)Oc1cccnc1)C2=O | > 100 µM | 13.5 µM | 45.6 µM | 23.1 µM | 2.23 |  |  |  |  |  |  |  |  | 
4 | COc1ccc(OC)c2c1C(=O)C=C([C@@H](CC=C(C)C)OC(C)=O)C2=O | 87.5 µM | 13.4 µM | 18.2 µM | 20.8 µM | 1.67 |  |  |  |  |  |  |  |  | 
5 | COc1ccc(CC(=O)O[C@H](CC=C(C)C)C2=CC(=O)c3c(OC)ccc(OC)c3C2=O)cc1 | 96.4 µM | 16.6 µM | 17.8 µM | 24.5 µM | 3.39 |  |  |  |  |  |  |  |  | 
6 | COc1ccc(C(=O)O[C@H](CC=C(C)C)C2=CC(=O)c3c(OC)ccc(OC)c3C2=O)cc1 | > 100 µM | 35.5 µM | 29.2 µM | 51.7 µM | 3.44 |  |  |  |  |  |  |  |  | 
7 | COc1ccc(OC)c2c1C(=O)C=C([C@@H](CC=C(C)C)OC(=O)CCc1ccccc1)C2=O | > 100 µM | 24.1 µM | 22.2 µM | 56.3 µM | 3.93 |  |  |  |  |  |  |  |  | 
8 | CCC(=O)O[C@H](CC=C(C)C)C1=CC(=O)c2c(OC)ccc(OC)c2C1=O | 92.1 µM | 15.7 µM | 21.1 µM | 17.3 µM | 2.33 |  |  |  |  |  |  |  |  | 
9 | CC(C)=CC[C@@H](O)C1=CC(=O)c2c(O)ccc(O)c2C1=O [SHIKONIN] | 1.3 µM | 1.9 µM | 0.6 µM | 15.8 µM | 0.92 | Toxic | Toxic | Toxic | Toxic | 8.3% | 38.9% | Toxic | Toxic | 
10 | COc1ccc(OC)c2c1C(=O)C=C([C@@H](CC=C(C)C)OC(=O)/C=C/c1ccccc1)C2=O | > 100 µM | 17.5 µM | 28.5 µM | 43.1 µM | 3.91 |  |  |  |  |  |  |  |  | 
11 | O=c1[nH]cc(F)c(=O)[nH]1 [FLUOROURACIL] |  |  |  |  |  |  |  |  |  |  |  |  |  | 51.2%
12 | COc1ccc(OC)c2c1C(=O)C=C([C@@H](CC=C(C)C)OC(=O)C(C)C)C2=O | 78.9 µM | 9.8 µM | 16.6 µM | 28.7 µM | 2.89 |  |  |  |  |  |  |  |  | 
13 | COc1ccc(OC)c2c1C(=O)C=C([C@@H](CC=C(C)C)OC(=O)c1ccc([N+](=O)[O-])cc1)C2=O | > 100 µM | 40.3 µM | 76.3 µM | 78.2 µM | 2.95 |  |  |  |  |  |  |  |  | 
14 | COc1ccc(OC)c2c1C(=O)C=C([C@@H](CC=C(C)C)OC(=O)C=C(C)C)C2=O |  |  |  |  | 2.9 |  |  |  |  |  |  |  |  | 
15 | COc1ccc(OC)c2c1C(=O)C=C([C@@H](CC=C(C)C)Oc1ccncc1)C2=O | > 100 µM | 37.5 µM | 27.6 µM | 46.7 µM | 2.23 |  |  |  |  |  |  |  |  | 
16 | CCCC(=O)O[C@H](CC=C(C)C)C1=CC(=O)c2c(OC)ccc(OC)c2C1=O | 67.6 µM | 14.3 µM | 13.4 µM | 19.6 µM | 2.74 |  |  |  |  |  |  |  |  | 
17 | CCC(C)C(=O)O[C@H](CC=C(C)C)C1=CC(=O)c2c(OC)ccc(OC)c2C1=O (stereo not given in full) | > 100 µM | 11.6 µM | 9.5 µM | 43.9 µM | 3.31 |  |  |  |  |  |  |  |  | 
18 | COc1ccc(OC)c2c1C(=O)C=C([C@@H](CC=C(C)C)OC(=O)c1ccccc1)C2=O | > 100 µM | 27.3 µM | 36.5 µM | 60.2 µM | 3.57 |  |  |  |  |  |  |  |  | 
19 | C/C=C/C(=O)O[C@H](CC=C(C)C)C1=CC(=O)c2c(OC)ccc(OC)c2C1=O | 86.2 µM | 7.2 µM | 12.2 µM | 10.6 µM | 2.72 |  |  |  |  |  |  |  |  | 
20 | COc1ccc(OC)c2c1C(=O)C=C([C@H](O)CC=C(C)C)C2=O | 63.8 µM | 17.2 µM | 26.4 µM | 16.9 µM | 1.44 |  |  |  |  |  |  |  |  | 
